Measurements as given in ChEMBL document CHEMBL5329183, “Naphthylthiazoles: a class of broad-spectrum antifungals” (RSC Med Chem, 2023).
≈ marks a conversion by molar mass, not a printed value.

How the values were obtained:
[1] = Antifungal activity against Cryptococcus gattii NR 43209 assessed as inhibition of fungal growth incubated for 48 hrs by broth microdilution method; assay type: functional, Cryptococcus gattii VGI
Procedure, shortened: (§1)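 Broth microdilution per CLSI guidelines against clinical isolates, incubated at 35 °C for 24 h (Candida, Aspergillus) or 48 h (Cryptococcus). MIC was the lowest concentration giving 50% growth inhibition.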

[2] = Selectivity ratio of CC50 for cytotoxicity against African green monkey Vero cells to MIC for antifungal activity against Cryptococcus neoformans NR 48773; assay type: toxicity, cell-based
[3] = test system: Cryptococcus neoformans; experiment: Antifungal activity against Cryptococcus neoformans NR 41300 assessed as inhibition of fungal growth incubated for 48 hrs by broth microdilution method; assay type: functional
Procedure, shortened: (§2)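 Clinical isolate; CLSI broth microdilution over a range of concentrations (media listed: RPMI 1640, MOPS, YPD). MIC read as lowest concentration inhibiting growth by 50% after 48 h incubation at 35 °C.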

[4] = Selectivity ratio of CC50 for cytotoxicity against African green monkey Vero cells to MIC for antifungal activity against Cryptococcus neoformans NR 41300; assay type: toxicity, cell-based
[5] = Antifungal activity against Cryptococcus gattii NR 43210 assessed as inhibition of fungal growth incubated for 48 hrs by broth microdilution method; assay type: functional, Cryptococcus gattii VGI; procedure, shortened: as §1
[6] = Selectivity ratio of CC50 for cytotoxicity against human Caco-2 cells to MIC for antifungal activity against Cryptococcus neoformans NR 48770; assay type: toxicity, cell-based
[7] = test system: Candida albicans; experiment: Antifungal activity against Candida albicans ATCC 10231 assessed as inhibition of fungal growth incubated for 24 hrs by broth microdilution method; assay type: functional; procedure, shortened: as §1
[8] = test system: Candida albicans; experiment: Antifungal activity against Candida albicans NR 29448 assessed as inhibition of fungal growth incubated for 24 hrs by broth microdilution method; assay type: functional
Procedure, shortened: (§3)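 Clinical isolate; CLSI broth microdilution over a range of concentrations (media listed: RPMI 1640, MOPS, YPD). MIC taken as lowest concentration giving 50% growth inhibition after 24 h at 35 °C.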

[9] = Selectivity ratio of CC50 for cytotoxicity against African green monkey Vero cells to MIC for antifungal activity against Cryptococcus neoformans NR 41299; assay type: toxicity, cell-based
[10] = test system: [Candida] auris; experiment: Antifungal activity against Candida auris 381 assessed as inhibition of fungal growth incubated for 24 hrs by broth microdilution method; assay type: functional; conditions: Candidozyma auris; procedure, shortened: as §3
[11] = Antibacterial activity against Lactobacillus crispatus HM370 assessed as inhibition of bacterial growth; assay type: toxicity
[12] = test system: Pichia kudriavzevii; experiment: Antifungal activity against Candida krusei ATCC 34135 assessed as inhibition of fungal growth incubated for 24 hrs by broth microdilution method; assay type: functional; procedure, shortened: as §1
[13] = test system: Aspergillus fumigatus; experiment: Antifungal activity against Aspergillus fumigatus NR 35303 assessed as inhibition of fungal growth incubated for 24 hrs by broth microdilution method; assay type: functional; procedure, shortened: as §1
[14] = test system: [Candida] auris; experiment: Antifungal activity against Candida auris 382 assessed as inhibition of fungal growth incubated for 24 hrs by broth microdilution method; assay type: functional; conditions: Candidozyma auris; procedure, shortened: as §3
[15] = Selectivity ratio of CC50 for cytotoxicity against human Caco-2 cells to MIC for antifungal activity against Cryptococcus neoformans NR 48771; assay type: toxicity, cell-based
[16] = test system: Cryptococcus neoformans; experiment: Anti-cryptococcal activity against Cryptococcus neoformans NR 41300 infected in mouse J774 cells assessed as log reduction of intracellular fungal colony forming unit at 4 ug/ml measured after 24 hrs; assay type: functional; conditions: dose 4 µg/ml
Procedure, shortened: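 C. neoformans NR-41300 was grown 48 h in YPD, washed, and used to infect J774 macrophages at MOI ~100:1 for 1 h, followed by PBS washes. Compounds at 4 μg mL−1 (triplicate) were applied for 22 h at 37 °C, 5% CO2. Extracellular yeast were killed with amphotericin B 1 μg mL−1 for 1 h. Cells were lysed in 0.1% Triton X-100 and plated on YPD agar for 48 h at 37 °C; readout log10 CFU mL−1.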

[17] = Selectivity ratio of CC50 for cytotoxicity against African green monkey Vero cells to MIC for antifungal activity against Cryptococcus gattii NR 43214; assay type: toxicity, cell-based
[18] = Selectivity ratio of CC50 for cytotoxicity against African green monkey Vero cells to MIC for antifungal activity against Cryptococcus neoformans NR 48771; assay type: toxicity, cell-based
[19] = test system: Escherichia coli; experiment: Antibacterial activity against wild type Escherichia coli BW25113 assessed as inhibition of bacterial growth; assay type: functional
[20] = test system: Cryptococcus neoformans; experiment: Antifungal activity against Cryptococcus neoformans NR 41299 assessed as inhibition of fungal growth incubated for 48 hrs by broth microdilution method; assay type: functional; procedure, shortened: as §2
[21] = Selectivity ratio of CC50 for cytotoxicity against human Caco-2 cells to MIC for antifungal activity against Cryptococcus gattii NR 43209; assay type: toxicity, cell-based
[22] = test system: Cryptococcus neoformans; experiment: Antifungal activity against Cryptococcus neoformans NR 48771 assessed as inhibition of fungal growth incubated for 48 hrs by broth microdilution method; assay type: functional; procedure, shortened: as §2
[23] = test system: J774; experiment: Cytotoxicity against mouse J774 cells assessed as reduction in cell viability at 64 ug/ml measured after 24 hrs by MTS assay; assay type: toxicity, cell-based; conditions: j774, 24 h, dose 64 µg/ml
Procedure, shortened: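 J774 murine macrophages were grown in DMEM with 10% FBS and exposed to compounds for 24 h at 37 °C, 5% CO2. After 3 h with MTS, OD490 was read. Viability was expressed relative to DMSO-matched controls.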

[24] = test system: Cryptococcus neoformans; experiment: Antifungal activity against Cryptococcus neoformans NR 41298 assessed as inhibition of fungal growth incubated for 48 hrs by broth microdilution method; assay type: functional; procedure, shortened: as §2
[25] = test system: Vero; experiment: Cytotoxicity against African green monkey Vero cells assessed as inhibition of cell viability at 128 ug/ml incubated for 2 hrs by MTS assay; assay type: toxicity, cell-based; conditions: chlorocebus sabaeus, dose 128 µg/ml
Procedure, shortened: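 Vero cells were grown in MEM with 10% FBS, 1 mM sodium pyruvate and penicillin–streptomycin, then exposed to compounds for 2 h at 37 °C, 5% CO2, in triplicate. MTS was added for 3 h and OD490 read. Viability was expressed as % of DMSO-matched controls (mean ± SD).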

[26] = test system: Aspergillus fumigatus; experiment: Antifungal activity against Aspergillus fumigatus NR 35304 assessed as inhibition of fungal growth incubated for 24 hrs by broth microdilution method; assay type: functional; procedure, shortened: as §1
[27] = Volume of distribution in Sprague-Dawley rat at 25 mg/kg, po administered as single dose by LC/MS/MS analysis; assay type: ADME, organism-based; conditions: in vivo
Procedure, shortened: (§4)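 Male naïve Sprague–Dawley rats (n = 3) received a single 25 mg kg−1 dose by oral gavage in 5% ethanol/45% PEG 400/50% water. EDTA-K2 blood was sampled over 24 h. Plasma levels were measured by LC/MS/MS after acetonitrile protein precipitation, and parameters came from two-compartment analysis.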

[28] = Plasma concentration in Sprague-Dawley rat at 25 mg/kg, po administered as single dose and measured for 18 hrs by LC/MS/MS analysis; assay type: ADME, organism-based
Procedure, shortened: (§5)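 Male naïve Sprague–Dawley rats (n=3) received a single 25 mg kg−1 oral gavage dose in 5% ethanol/45% PEG 400/50% water. EDTA-K2 blood was sampled over 24 h post-dose. Plasma levels were measured by LC/MS/MS after acetonitrile protein precipitation, and parameters came from two-compartment analysis.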

[29] = Tmax in Sprague-Dawley rat at 25 mg/kg, po administered as single dose by LC/MS/MS analysis; assay type: ADME, organism-based; conditions: in vivo; procedure, shortened: as §4
[30] = AUC in Sprague-Dawley rat at 25 mg/kg, po administered as single dose by LC/MS/MS analysis; assay type: ADME, organism-based; set-up: dose 25 mg/kg, route po; conditions: in vivo; procedure, shortened: as §5
[31] = Plasma concentration in Sprague-Dawley rat at 25 mg/kg, po administered as single dose and measured within few minutes by LC/MS/MS analysis; assay type: ADME, organism-based; conditions: in vivo; procedure, shortened: as §5

| Compound | MIC [1] [µg/mL] | selectivity ratio [2] | MIC [3] [µg/mL] | selectivity ratio [4] | MIC [5] [µg/mL] | selectivity ratio [6] | MIC [7] [µg/mL] | MIC [8] [µg/mL] | selectivity ratio [9] | MIC [10] [µg/mL] | MIC [11] [µg/mL] | MIC [12] [µg/mL] | MIC [13] [µg/mL] | MIC [14] [µg/mL] | selectivity ratio [15] | Activity [16] [log10CFU/ml] | selectivity ratio [17] | selectivity ratio [18] | MIC [19] [µg/mL] | MIC [20] [µg/mL] | other results |
| --- | --- | --- | --- | --- | --- | --- | --- | --- | --- | --- | --- | --- | --- | --- | --- | --- | --- | --- | --- | --- | --- |
| Cc1nc(-c2ccc3ccccc3c2)sc1-c1nnc(N[C@@H]2CCCC[C@@H]2N)o1 (relative stereo) | 1 (≈ 2.47 µM) | 64 | 1 (≈ 2.47 µM) | 64 | 1 (≈ 2.47 µM) | 64 | 4 (≈ 9.86 µM) | 4 (≈ 9.86 µM) | 64 | 2 (≈ 4.93 µM) | > 128 | 1 (≈ 2.47 µM) | 8 (≈ 19.7 µM) | 2 (≈ 4.93 µM) | 64 | 1.04 | 64 | 64 | > 64 | 2 (≈ 4.93 µM) | selectivity ratio [21]: 64; MIC [22]: 2 µg/mL (≈ 4.93 µM); Activity [23]: Non-Toxic; MIC [24]: 1 µg/mL (≈ 2.47 µM); Activity [25]: Non-Toxic; MIC [26]: 4 µg/mL (≈ 9.86 µM) |
| Cc1nc(-c2ccc3ccccc3c2)sc1-c1nnc(N[C@@H]2CCCC[C@H]2N)o1 (relative stereo) | 1 (≈ 2.47 µM) | 64 | 1 (≈ 2.47 µM) | 64 | 1 (≈ 2.47 µM) | 64 | 4 (≈ 9.86 µM) | 4 (≈ 9.86 µM) | 64 | 2 (≈ 4.93 µM) | > 128 | 1 (≈ 2.47 µM) | 4 (≈ 9.86 µM) | 2 (≈ 4.93 µM) | 64 | 0.66 | 64 | 64 | > 64 | 1 (≈ 2.47 µM) | Vd [27]: 1.64 L; concentration at 18 h [28]: 1000 ng/mL; Tmax [29]: 3 h; AUC [30]: 79200 ng·h/mL; selectivity ratio [21]: 64; MIC [22]: 1 µg/mL (≈ 2.47 µM); Activity [23]: Non-Toxic; MIC [24]: 1 µg/mL (≈ 2.47 µM); Activity [25]: Non-Toxic; MIC [26]: 4 µg/mL (≈ 9.86 µM); Cp [31]: 1000 ng/mL |
